The source made the active and inactive calls. The calls are words filed in the database; no cut-off is given here.

The target in one series is D(2) dopamine receptor (Homo sapiens, UniProt P14416). The series can be described thus: Binding affinity to D2 receptor (unknown origin). Put shortly:
(§1)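 Radioligand displacement binding. Ki is the mean ± SEM of three experiments.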

Series [1] addresses T1, 5-hydroxytryptamine receptor 2C (Homo sapiens, UniProt P28335).
T1 sequence (P28335 whole entry): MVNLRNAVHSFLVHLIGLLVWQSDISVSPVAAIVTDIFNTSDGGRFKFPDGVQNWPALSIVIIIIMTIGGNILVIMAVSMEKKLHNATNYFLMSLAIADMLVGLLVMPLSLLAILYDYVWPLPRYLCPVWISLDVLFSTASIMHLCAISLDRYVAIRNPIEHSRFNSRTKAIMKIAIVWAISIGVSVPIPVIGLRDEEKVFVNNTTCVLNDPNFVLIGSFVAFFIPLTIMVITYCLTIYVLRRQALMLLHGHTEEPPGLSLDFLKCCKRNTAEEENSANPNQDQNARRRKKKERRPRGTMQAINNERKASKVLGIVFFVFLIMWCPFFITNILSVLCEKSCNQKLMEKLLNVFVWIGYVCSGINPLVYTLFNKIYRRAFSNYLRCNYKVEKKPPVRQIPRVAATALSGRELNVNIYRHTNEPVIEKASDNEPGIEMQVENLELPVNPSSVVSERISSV
The series can be described thus: Binding affinity to 5HT2C receptor (unknown origin). Put shortly:
as §1

Series [2] concerns the target T2, Alpha-2A adrenergic receptor (Homo sapiens, UniProt P08913).
T2 sequence (P08913 whole entry): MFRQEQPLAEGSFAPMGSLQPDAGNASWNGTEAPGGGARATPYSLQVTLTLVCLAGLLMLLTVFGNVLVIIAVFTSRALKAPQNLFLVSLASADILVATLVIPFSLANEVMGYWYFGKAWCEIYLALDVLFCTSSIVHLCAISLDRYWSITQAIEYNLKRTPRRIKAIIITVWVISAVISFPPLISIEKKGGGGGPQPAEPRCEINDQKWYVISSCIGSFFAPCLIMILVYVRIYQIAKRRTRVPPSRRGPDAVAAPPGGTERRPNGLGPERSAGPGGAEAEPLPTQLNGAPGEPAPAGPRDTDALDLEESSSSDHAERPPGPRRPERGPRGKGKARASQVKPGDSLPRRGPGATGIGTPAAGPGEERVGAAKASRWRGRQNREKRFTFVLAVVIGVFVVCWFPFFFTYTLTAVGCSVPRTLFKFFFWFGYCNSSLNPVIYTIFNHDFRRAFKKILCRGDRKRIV
Kind of series: Binding affinity to alpha2 adrenergic receptor (unknown origin). Put shortly: as §1

In series [3] the target is T3, Adrenergic receptor alpha-1 (Homo sapiens, UniProt P35348+P25100+P35368).
T3 sequence (P35348 whole entry): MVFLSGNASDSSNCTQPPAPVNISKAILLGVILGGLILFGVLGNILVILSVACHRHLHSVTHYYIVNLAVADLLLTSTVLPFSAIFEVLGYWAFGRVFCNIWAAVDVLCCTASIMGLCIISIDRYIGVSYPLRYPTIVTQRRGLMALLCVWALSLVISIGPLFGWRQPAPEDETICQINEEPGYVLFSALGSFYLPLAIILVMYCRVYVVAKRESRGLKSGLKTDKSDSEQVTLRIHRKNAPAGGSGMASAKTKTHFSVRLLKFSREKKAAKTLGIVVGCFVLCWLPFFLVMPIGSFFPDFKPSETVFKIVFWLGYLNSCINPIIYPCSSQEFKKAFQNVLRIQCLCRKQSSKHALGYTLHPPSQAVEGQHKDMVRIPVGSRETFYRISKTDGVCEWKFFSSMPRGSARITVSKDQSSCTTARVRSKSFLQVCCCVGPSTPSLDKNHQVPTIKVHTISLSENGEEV
T3 sequence (P25100 whole entry): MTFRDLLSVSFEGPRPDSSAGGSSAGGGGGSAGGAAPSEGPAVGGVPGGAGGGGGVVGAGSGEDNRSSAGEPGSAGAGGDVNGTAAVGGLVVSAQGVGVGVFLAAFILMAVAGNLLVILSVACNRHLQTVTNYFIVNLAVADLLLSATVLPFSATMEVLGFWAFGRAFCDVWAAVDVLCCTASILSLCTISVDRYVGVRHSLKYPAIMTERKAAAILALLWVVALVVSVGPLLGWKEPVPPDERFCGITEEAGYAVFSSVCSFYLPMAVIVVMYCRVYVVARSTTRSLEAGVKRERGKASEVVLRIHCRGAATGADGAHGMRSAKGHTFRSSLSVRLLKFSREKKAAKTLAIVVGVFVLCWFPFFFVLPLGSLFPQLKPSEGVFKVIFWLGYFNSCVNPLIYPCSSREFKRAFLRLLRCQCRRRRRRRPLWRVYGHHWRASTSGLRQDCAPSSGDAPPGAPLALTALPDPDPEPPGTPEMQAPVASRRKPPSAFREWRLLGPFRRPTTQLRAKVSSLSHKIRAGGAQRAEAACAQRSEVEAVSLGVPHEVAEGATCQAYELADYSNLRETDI
T3 sequence (P35368 whole entry): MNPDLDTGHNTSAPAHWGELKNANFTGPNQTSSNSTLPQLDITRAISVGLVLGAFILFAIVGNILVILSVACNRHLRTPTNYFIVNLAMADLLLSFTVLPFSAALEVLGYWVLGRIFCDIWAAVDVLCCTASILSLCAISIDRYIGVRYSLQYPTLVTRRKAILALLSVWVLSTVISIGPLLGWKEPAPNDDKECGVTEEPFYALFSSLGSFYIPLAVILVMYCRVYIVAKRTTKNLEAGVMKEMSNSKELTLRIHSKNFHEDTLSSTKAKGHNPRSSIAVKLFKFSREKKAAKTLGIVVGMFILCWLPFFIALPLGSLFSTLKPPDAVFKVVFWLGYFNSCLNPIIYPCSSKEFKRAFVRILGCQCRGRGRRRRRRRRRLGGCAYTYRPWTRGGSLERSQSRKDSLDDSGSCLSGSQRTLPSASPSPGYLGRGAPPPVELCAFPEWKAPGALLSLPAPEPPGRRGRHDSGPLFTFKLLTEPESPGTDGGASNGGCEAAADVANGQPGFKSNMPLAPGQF
The series can be described thus: Binding affinity to alpha1 adrenergic receptor (unknown origin). Type of series: protein assay.

The target in series [4] is T4, 5-hydroxytryptamine receptor 1A (Homo sapiens, UniProt P08908).
T4 sequence (P08908 whole entry): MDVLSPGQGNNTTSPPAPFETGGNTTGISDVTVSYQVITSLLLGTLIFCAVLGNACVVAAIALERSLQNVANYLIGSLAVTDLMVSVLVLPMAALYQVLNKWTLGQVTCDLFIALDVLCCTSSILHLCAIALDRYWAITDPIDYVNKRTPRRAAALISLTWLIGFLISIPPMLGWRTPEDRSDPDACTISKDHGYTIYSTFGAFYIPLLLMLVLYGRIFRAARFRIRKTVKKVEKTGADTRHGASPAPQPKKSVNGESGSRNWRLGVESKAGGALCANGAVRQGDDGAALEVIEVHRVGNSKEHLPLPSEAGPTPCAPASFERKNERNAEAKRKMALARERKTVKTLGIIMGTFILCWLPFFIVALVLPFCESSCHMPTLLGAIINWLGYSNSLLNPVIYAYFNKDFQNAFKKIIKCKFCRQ
The series can be described thus: Binding affinity to 5HT1A receptor (unknown origin). Summed up:
as §1

Series [5] deals with 5-hydroxytryptamine receptor 6 (Homo sapiens, UniProt P50406). The series can be described thus: Binding affinity to 5HT6 receptor (unknown origin). Summed up:
as §1

The next series has as its target Histamine H1 receptor (Homo sapiens, UniProt P35367). Kind of series: Binding affinity to H1 receptor (unknown origin). Type of series: ADME.
The target in series [6] is 5-hydroxytryptamine receptor 2A (Homo sapiens, UniProt P28223). The series can be described thus: Binding affinity to 5HT2A receptor (unknown origin).
5-hydroxytryptamine receptor 2A, sequence (P28223 whole entry): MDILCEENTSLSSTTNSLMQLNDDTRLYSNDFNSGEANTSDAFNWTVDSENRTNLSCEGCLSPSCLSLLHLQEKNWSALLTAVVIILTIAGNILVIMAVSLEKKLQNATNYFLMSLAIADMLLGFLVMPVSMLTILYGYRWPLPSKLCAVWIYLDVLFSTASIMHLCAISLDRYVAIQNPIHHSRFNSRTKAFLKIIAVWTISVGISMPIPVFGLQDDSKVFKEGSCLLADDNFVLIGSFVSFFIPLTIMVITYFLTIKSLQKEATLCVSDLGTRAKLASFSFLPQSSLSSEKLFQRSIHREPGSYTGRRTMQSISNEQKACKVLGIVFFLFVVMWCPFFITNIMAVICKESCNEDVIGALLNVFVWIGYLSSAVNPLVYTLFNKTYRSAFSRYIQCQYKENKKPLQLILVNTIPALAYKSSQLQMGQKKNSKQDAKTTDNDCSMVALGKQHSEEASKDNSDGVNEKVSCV
Series [7] deals with Voltage-gated inwardly rectifying potassium channel KCNH2 (Homo sapiens, UniProt Q12809). Kind of series: Inhibition of human ERG by patch-clamp method. (In general: In patch-clamp work, channel activity is measured electrically.)
Voltage-gated inwardly rectifying potassium channel KCNH2, sequence (Q12809 whole entry): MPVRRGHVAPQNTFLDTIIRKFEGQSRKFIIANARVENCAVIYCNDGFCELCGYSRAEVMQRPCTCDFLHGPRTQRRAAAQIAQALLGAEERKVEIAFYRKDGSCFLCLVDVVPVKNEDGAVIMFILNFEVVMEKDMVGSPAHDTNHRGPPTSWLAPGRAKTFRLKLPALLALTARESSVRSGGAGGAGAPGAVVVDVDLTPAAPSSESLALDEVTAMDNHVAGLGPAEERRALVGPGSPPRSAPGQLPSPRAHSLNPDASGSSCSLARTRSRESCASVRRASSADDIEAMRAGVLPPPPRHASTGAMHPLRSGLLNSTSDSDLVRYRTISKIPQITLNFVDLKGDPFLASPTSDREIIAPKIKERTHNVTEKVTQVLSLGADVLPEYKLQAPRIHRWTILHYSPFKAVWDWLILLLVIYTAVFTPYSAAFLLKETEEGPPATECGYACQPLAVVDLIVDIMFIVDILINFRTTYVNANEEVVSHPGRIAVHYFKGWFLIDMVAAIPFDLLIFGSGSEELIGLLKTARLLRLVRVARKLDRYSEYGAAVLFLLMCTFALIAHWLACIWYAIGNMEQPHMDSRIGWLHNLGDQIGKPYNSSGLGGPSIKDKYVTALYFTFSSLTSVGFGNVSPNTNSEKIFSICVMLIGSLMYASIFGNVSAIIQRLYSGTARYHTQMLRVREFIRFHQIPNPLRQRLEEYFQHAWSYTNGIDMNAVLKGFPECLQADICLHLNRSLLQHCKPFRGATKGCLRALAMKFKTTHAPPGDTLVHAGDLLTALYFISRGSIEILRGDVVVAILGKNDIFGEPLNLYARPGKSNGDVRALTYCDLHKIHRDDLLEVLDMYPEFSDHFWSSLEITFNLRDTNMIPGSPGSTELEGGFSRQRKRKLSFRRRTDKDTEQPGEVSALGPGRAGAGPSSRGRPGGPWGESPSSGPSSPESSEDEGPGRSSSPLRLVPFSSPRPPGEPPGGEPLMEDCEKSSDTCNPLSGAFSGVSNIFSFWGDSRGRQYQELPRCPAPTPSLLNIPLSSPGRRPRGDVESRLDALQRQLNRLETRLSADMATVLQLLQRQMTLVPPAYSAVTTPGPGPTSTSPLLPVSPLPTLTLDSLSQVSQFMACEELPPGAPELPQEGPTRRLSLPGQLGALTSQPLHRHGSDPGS
Series [8] has as its system Mus musculus. Kind of series: Antipsychotic activity in po dosed mouse assessed as suppression of apomorphine-induced climbing behaviour. Type of series: functional. Summed up: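 Mice climbing induced by apomorphine 1.0 mg/kg sc. Test article given po at 0.01, 0.03, 0.1, 0.3 and 1.0 mg/kg in 30% PEG 400. ED50 reported with 95% confidence limits.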
Series [9] has as its system Mus musculus. The series can be described thus: Antipsychotic activity in po dosed mouse assessed as suppression in DOI-induced head twitching response. Type of series: functional. Summed up:
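Mouse head twitch induced by DOI 1.0 mg/kg ip. Oral pretreatment at 0.01, 0.03, 0.1, 0.3 and 1.0 mg/kg in 30% PEG 400. ED50 reported with 95% confidence limits.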

Series [10] deals with Mus musculus. The series can be described thus: Antipsychotic activity in po dosed mouse assessed as reduction in MK-801-induced hyperlocomotor activity. Type of series: functional. Put shortly: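 Mice hyperactivity induced by MK-801 0.3 mg/kg sc, locomotor activity recorded. Oral dosing at 0.01–1.0 mg/kg (five doses) in 30% PEG 400. ED50 reported with 95% confidence limits.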

In series [11] the test system is Rattus norvegicus. The series can be described thus: Antipsychotic activity in po dosed rat assessed as suppression in conditioned avoidance response measured after 90 mins by CAR test. Type of series: functional. The conditions noted are these: 1.5 h. Summed up: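 Rat conditioned avoidance responding tested 90 min after a single oral dose of 0.05, 0.15, 0.45 or 1.35 mg/kg in 30% PEG 400. n = 10 per group. Mean ± SEM, compared with vehicle (P < 0.05). ED50 reported.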

Series [12] can be described thus: Induction of catalepsy in po dosed mouse by vertical grid and elevated bar test. The conditions noted are these: in vivo. Type of series: organism-based. Summed up: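 Mouse catalepsy scored by vertical grid and elevated bar tests. Oral doses of 1, 5, 15, 45 and 100 mg/kg in 30% PEG 400. ED50 reported with 95% confidence limits.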
The subject of series [13] is Rattus norvegicus. Kind of series: Memory enhancement effect in rat assessed as increase in total exploratory time for novel objects at 0.1 mg/kg, po administered 1 hr prior to acquisition trial and measured after 24 hrs by novel object recognition test. Type of series: functional, organism-based. The conditions noted are these: time 25.0 hrs.

Histamine H1 receptor, sequence (P35367 whole entry): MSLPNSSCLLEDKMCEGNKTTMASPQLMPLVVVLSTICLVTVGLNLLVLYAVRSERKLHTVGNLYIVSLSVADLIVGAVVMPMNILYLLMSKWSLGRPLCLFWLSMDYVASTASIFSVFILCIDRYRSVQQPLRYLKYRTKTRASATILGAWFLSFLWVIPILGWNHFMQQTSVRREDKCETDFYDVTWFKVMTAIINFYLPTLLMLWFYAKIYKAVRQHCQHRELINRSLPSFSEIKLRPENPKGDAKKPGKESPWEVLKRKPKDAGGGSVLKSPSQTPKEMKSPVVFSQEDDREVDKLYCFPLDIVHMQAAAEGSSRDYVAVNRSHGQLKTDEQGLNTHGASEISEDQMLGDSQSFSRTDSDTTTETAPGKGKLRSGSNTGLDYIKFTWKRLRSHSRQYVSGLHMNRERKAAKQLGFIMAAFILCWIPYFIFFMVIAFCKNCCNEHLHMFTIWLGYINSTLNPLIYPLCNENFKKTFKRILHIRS
D(2) dopamine receptor, sequence (P14416 whole entry): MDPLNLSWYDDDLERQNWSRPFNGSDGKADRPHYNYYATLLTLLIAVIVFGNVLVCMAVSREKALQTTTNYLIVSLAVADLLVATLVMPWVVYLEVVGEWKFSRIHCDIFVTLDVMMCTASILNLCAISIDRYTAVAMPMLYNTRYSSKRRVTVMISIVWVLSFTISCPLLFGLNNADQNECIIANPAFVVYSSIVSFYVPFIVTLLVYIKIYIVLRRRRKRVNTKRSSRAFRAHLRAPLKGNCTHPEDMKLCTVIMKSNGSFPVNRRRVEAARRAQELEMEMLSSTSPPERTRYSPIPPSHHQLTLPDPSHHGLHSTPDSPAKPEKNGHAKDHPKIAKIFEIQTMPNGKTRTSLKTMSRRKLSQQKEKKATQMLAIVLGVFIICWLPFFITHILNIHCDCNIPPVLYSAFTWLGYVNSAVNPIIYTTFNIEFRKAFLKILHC
5-hydroxytryptamine receptor 6, sequence (P50406 whole entry): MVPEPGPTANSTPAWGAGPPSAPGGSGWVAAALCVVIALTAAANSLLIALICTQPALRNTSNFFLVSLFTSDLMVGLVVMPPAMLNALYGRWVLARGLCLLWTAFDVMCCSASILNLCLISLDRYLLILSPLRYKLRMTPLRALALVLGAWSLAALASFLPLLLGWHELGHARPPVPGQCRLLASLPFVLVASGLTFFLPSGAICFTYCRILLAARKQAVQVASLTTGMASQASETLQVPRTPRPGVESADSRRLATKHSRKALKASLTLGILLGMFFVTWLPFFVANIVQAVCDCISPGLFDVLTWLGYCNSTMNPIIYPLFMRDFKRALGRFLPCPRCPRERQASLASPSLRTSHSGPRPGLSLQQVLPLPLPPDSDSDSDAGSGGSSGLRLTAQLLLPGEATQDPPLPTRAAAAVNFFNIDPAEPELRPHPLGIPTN

In the case of `CC(=O)Nc1ccc(OCCCCN2CCC(c3noc4cc(F)ccc34)CC2)cc1`, the Ki (commonly a measure of affinity in units of concentration, obtained from inhibition or displacement) on D(2) dopamine receptor amounted to 1140 nM; in series [1] it was 186 nM; in [2], 193 nM; in series [3] it was 195 nM; in [4] it was 1230 nM; in series [5], 765 nM. In addition, the Ki worked out at 54.2 nM on Histamine H1 receptor and 224 nM in [6]. Also, the IC50 (usually the concentration that inhibits the measured activity by half) in series [7] stood at 369 nM.
As to `Cc1nc2n(c(=O)c1CCN1CCC(c3noc4cc(F)ccc34)CC1)CCCC2` [RISPERIDONE], the ED50 (as a rule, the midpoint of the dose-response relation) in the series with Mus musculus [8] came out at 0.025 mg/kg; in the series on Mus musculus [9] it was 0.019 mg/kg; with Mus musculus [10], 0.011 mg/kg; in the series on Rattus norvegicus [11], 0.49 mg/kg; in series [12], 1.2 mg/kg. In the series on Rattus norvegicus [13], the outcome was inactive.

The record behind these values is ChEMBL document CHEMBL4725387, “Synthesis and pharmacological evaluation of piperidine (piperazine)-amide substituted derivatives as multi-target antipsychotics” (Bioorg Med Chem Lett, 2020).
